From ChEMBL document CHEMBL2380254, “Optimization of tocotrienols as antiproliferative and antimigratory leads” (Eur J Med Chem, 2013)

How the values were obtained:
IGROV-1 = assay: Growth inhibition of human IGROV1 cells assessed as cell growth at 10 uM after 48 hrs by sulforhodamine B assay; assay type: functional; conditions: IGROV-1, 48 h, read-out: Activity
Procedure, shortened: (§1)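 NCI-60 single-dose screen at 10 µM: cells in RPMI 1640 with 5% FBS, preincubated 24 h, then exposed 48 h at 37 °C. TCA fixation (16% final for suspension cells), SRB staining, absorbance 515 nm. Percent growth relative to time-zero and untreated control plates; negative values indicate cell kill.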

[1] = Growth inhibition of human EKVX cells after 48 hrs by sulforhodamine B assay; assay type: functional
Procedure, shortened: (§2)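 NCI-60 screen: cells in RPMI 1640 with 5% FBS and 2 mM glutamine, 5000–40,000 cells/well, preincubated 24 h. Five concentrations (10-fold dilutions; 100 to 0.001 µM) applied for 48 h at 37 °C. TCA fixation, SRB stain, absorbance at 515 nm. Time-zero plates included; GI50 where 100×(T−T0)/(C−T0)=50.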

SNB-19 [2] = assay: Growth inhibition of human SNB19 cells after 48 hrs by sulforhodamine B assay; assay type: functional; conditions: SNB-19, 48 h
Procedure, shortened: (§3)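 NCI-60 five-dose screen. Cells were grown in RPMI 1640 with 5% FBS and 2 mM L-glutamine, plated at 5000–40,000 cells/well and incubated 24 h before dosing, with T0 plates TCA-fixed. DMSO stocks were diluted to doses of […] and exposed 48 h at 37 °C, 5% CO2. Cells were fixed with cold TCA (final 10%, 60 min, 4 °C), stained with 0.4% SRB in 1% acetic acid for 10 min, solubilized in 10 mM trizma base and read at 515 nm. GI50 is where 100×(T−T0)/(C−T0)=50.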

[3] = Growth inhibition of human HCC2998 cells assessed as cell growth at 10 uM after 48 hrs by sulforhodamine B assay; assay type: functional; conditions: HCC 2998, 48 h, read-out: Activity; procedure, shortened: as §1
ACHN = assay: Growth inhibition of human ACHN cells after 48 hrs by sulforhodamine B assay; assay type: functional; procedure, shortened: as §2
NCI-H23 = assay: Growth inhibition of human NCI-H23 cells assessed as cell growth at 10 uM after 48 hrs by sulforhodamine B assay; assay type: functional; conditions: NCI-H23, 48 h, read-out: Activity
Procedure, shortened: (§4)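 Single-dose NCI-60 screen: adherent cells in RPMI 1640 with 5% FBS were exposed to 10 µM for 48 h at 37 °C after a 24 h preincubation. They were fixed in situ with cold TCA (10% final), stained with 0.4% SRB in 1% acetic acid, solubilized in 10 mM Tris base, and read at 515 nm. Percent growth was taken relative to time-zero and control plates.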

A498 = assay: Growth inhibition of human A498 cells assessed as cell growth at 10 uM after 48 hrs by sulforhodamine B assay; assay type: functional; conditions: A498, 48 h, read-out: Activity; procedure, shortened: as §1
COLO 205 = assay: Growth inhibition of human COLO205 cells assessed as cell growth at 10 uM after 48 hrs by sulforhodamine B assay; assay type: functional; conditions: COLO 205, 48 h, read-out: Activity; procedure, shortened: as §1
NCI-H460 = assay: Growth inhibition of human NCI-H460 cells assessed as cell growth at 10 uM after 48 hrs by sulforhodamine B assay; assay type: functional; conditions: NCI-H460, 48 h, read-out: Activity; procedure, shortened: as §4
SNB-19 [4] = assay: Growth inhibition of human SNB19 cells assessed as cell growth at 10 uM after 48 hrs by sulforhodamine B assay; assay type: functional; conditions: SNB-19, 48 h, read-out: Activity
Procedure, shortened: (§5)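 Single-dose NCI-60 test at 10 µM. Cells were grown in RPMI 1640 with 5% FBS and 2 mM L-glutamine, preincubated 24 h, with T0 plates TCA-fixed. Exposure was 48 h at 37 °C, 5% CO2. Cells were fixed with cold TCA (final 10%, 4 °C, 60 min), stained with SRB and read at 515 nm. Percent growth was taken relative to T0 and untreated control; negative values denote cell kill.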

Malme-3M = assay: Growth inhibition of human MALME-3M cells assessed as cell growth at 10 uM after 48 hrs by sulforhodamine B assay; assay type: functional; conditions: read-out: Activity; procedure, shortened: as §4
OVCAR-3 = assay: Growth inhibition of human OVCAR3 cells after 48 hrs by sulforhodamine B assay; assay type: functional; conditions: OVCAR-3, 48 h
Procedure, shortened: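 NCI-60 panel cells grown in RPMI 1640 with 5% FBS and 2 mM L-glutamine, seeded at 5000–40,000 cells/well and preincubated 24 h. Five 10-fold dilutions (0.001–100 µM) from DMSO stocks were added for 48 h at 37 °C. Adherent cells were fixed with cold TCA (10% final) for 60 min at 4 °C, stained with 0.4% SRB, and read at 515 nm. GI50 was set where 100×(T−T0)/(C−T0)=50.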

SR = assay: Growth inhibition of human SR cells assessed as cell growth at 10 uM after 48 hrs by sulforhodamine B assay; assay type: functional; conditions: read-out: Activity
Procedure, shortened: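 Suspension line in RPMI 1640 with 5% FBS, single 10 µM dose for 48 h. Settled cells were fixed with TCA (final 16%), then SRB-stained and read at 515 nm. Percent growth was taken versus T0 and control; negative values denote cytotoxicity.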

UO-31 = assay: Growth inhibition of human UO31 cells assessed as cell growth at 10 uM after 48 hrs by sulforhodamine B assay; assay type: functional; conditions: UO-31, 48 h, read-out: Activity; procedure, shortened: as §5
RPMI-8226 = assay: Growth inhibition of human RPMI8226 cells assessed as cell growth at 10 uM after 48 hrs by sulforhodamine B assay; assay type: functional; conditions: RPMI-8226, 48 h, read-out: Activity
Procedure, shortened: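 Single 10 µM dose applied to suspension cells in RPMI 1640 with 5% FBS and 2 mM L-glutamine for 48 h at 37 °C. Settled cells were fixed with 80% TCA (16% final), stained with SRB, and read at 515 nm. Percent growth was calculated against time-zero and untreated control optical densities.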

U-251 = assay: Growth inhibition of human U251 cells after 48 hrs by sulforhodamine B assay; assay type: functional; conditions: U-251, 48 h; procedure, shortened: as §3
SF-295 = assay: Growth inhibition of human SF295 cells assessed as cell growth at 10 uM after 48 hrs by sulforhodamine B assay; assay type: functional; conditions: SF-295, 48 h, read-out: Activity; procedure, shortened: as §4
MDA-MB-231 = assay: Antiproliferative activity against human MDA-MB-231 cells by MTT assay; assay type: functional, cell-based
Procedure, shortened: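 Cells plated at 8 × 10^3/well (MDA-MB-231) or 10^4/well (MCF7) in 96-well plates. Compounds fed in media with 5% FBS (MDA-MB-231) or 1% FBS (MCF7). MTT read-out of viable cells.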

PC-3 = assay: Growth inhibition of human PC3 cells assessed as cell growth at 10 uM after 48 hrs by sulforhodamine B assay; assay type: functional; conditions: PC-3, 48 h, read-out: Activity; procedure, shortened: as §4
MDA-MB-435 = assay: Growth inhibition of human MDA-MB-435 cells assessed as cell growth at 10 uM after 48 hrs by sulforhodamine B assay; assay type: functional; conditions: MDA-MB-435, 48 h, read-out: Activity; procedure, shortened: as §4
SK-MEL-2 = assay: Growth inhibition of human SK-MEL-2 cells assessed as cell growth at 10 uM after 48 hrs by sulforhodamine B assay; assay type: functional; conditions: SK-MEL-2, 48 h, read-out: Activity; procedure, shortened: as §4

SMILES	growth at 10 µM (IGROV-1) [%]	GI50 [1] [µM]	GI50 (SNB-19 [2]) [µM]	growth at 10 µM [3] [%]	GI50 (ACHN) [µM]	growth at 10 µM (NCI-H23) [%]	growth at 10 µM (A498) [%]	growth at 10 µM (COLO 205) [%]	growth at 10 µM (NCI-H460) [%]	growth at 10 µM (SNB-19 [4]) [%]	growth at 10 µM (Malme-3M) [%]	GI50 (OVCAR-3) [µM]	growth at 10 µM (SR) [%]	growth at 10 µM (UO-31) [%]	GI50 (U-251) [µM]	growth at 10 µM (SF-295) [%]	IC50 (MDA-MB-231) [µM]	growth at 10 µM (PC-3) [%]	growth at 10 µM (MDA-MB-435) [%]	growth at 10 µM (SK-MEL-2) [%]	other results
CC(C)=CCC/C(C)=C/CC/C(C)=C/CC[C@]1(C)CCc2c3c(cc(C)c2O1)OCN(CCCCO)C3	-15.1	19.6	16	-88.7	16.3	54.8	103	-76.8	-20.4	-28.3	51.2	17.2	-40.9	54.9	6.64	57.3	> 5	61.4	-31.8	–	growth at 10 µM (RPMI-8226): 79.2%
COc1ccc(CCN2COc3cc(C)c4c(c3C2)CC[C@@](C)(CC/C=C(\C)CC/C=C(\C)CCC=C(C)C)O4)cc1OC	31.8	2.69	1.66	-87.2	1.75	50.7	83.2	-72.5	-68.2	80.5	72.9	2	4.1	51.2	1.67	99.2	–	62.1	-51.1	86.4	growth at 10 µM (RPMI-8226): -32.6%
CC(C)=CCC/C(C)=C/CC/C(C)=C/CC[C@]1(C)CCc2c3c(c(C)c(C)c2O1)OCN(CCc1ccc(O)cc1)C3	67.7	–	–	23.3	–	88.2	90.2	52.1	62.4	94.1	114	–	16.3	71.9	–	100	> 5	79.9	54.5	121	–
CC(C)=CCC/C(C)=C/CC/C(C)=C/CC[C@]1(C)CCc2c3c(cc(C)c2O1)OCN(CCCCCCCCO)C3	-79.9	2.98	1.36	-90.9	2.16	-20.7	117	-94.5	0.55	-74.6	-56.5	0.811	-53.3	-91.5	0.544	-83.8	11.7	–	-76.2	-52	growth at 10 µM (RPMI-8226): -23.2%
CC(C)=CCC/C(C)=C/CC/C(C)=C/CC[C@]1(C)CCc2c3c(cc(C)c2O1)OCN(CCc1ccc(O)cc1)C3	0.45	6.13	5.89	-84.7	5.94	27.2	100	-69.9	-44.4	92.1	95.8	3.56	1.96	52.1	4.32	102	> 5	61.1	-53.1	116	–
